From ChEMBL document CHEMBL1122671, “Anticonvulsant activity of some 4-aminobenzamides” (J Med Chem, 1984)
The source made the active and inactive calls.

Key:
Mus musculus [1] = assay: Anticonvulsant activity against MES (maximal electroshock) induced seizure in mice at 4 hr; - = No activity at 600 mg/kg.; format: functional, organism-based; parameters: dose 600 mg/kg
Summary of the method: (§1)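 Male Carworth Farms number-one mice; compounds in 30% polyethylene glycol 400, given ip at 30, 100 and 300 mg/kg, some also at 600 mg/kg. Maximal electroshock challenge at 30 min or 4 h after dosing. Scored by the lowest dose giving protection (++++ 30, +++ 100, ++ 300, + 600 mg/kg; - none at 600).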

Mus musculus [2] = assay: Anticonvulsant activity against MES (maximal electroshock) induced seizure in mice at 30 min; + = Activity at 600 mg/kg.; format: functional, organism-based; parameters: dose 600 mg/kg; summary of the method: as §1
Mus musculus [3] = assay: Anticonvulsant activity against scMet (subcutaneous metrazole) induced seizure in mice at 30 min; - = No activity at 600 mg/kg.; format: functional, organism-based; parameters: dose 600 mg/kg
Summary of the method: (§2)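 Male Carworth Farms number-one mice dosed ip (30% PEG 400) at 30, 100, 300 and in some cases 600 mg/kg. Pentylenetetrazole 85 mg/kg given sc as a 0.5% solution in the posterior midline, at 30 min or 4 h. Protection means no clonic spasm of at least 5 s within 30 min. Scored by the lowest protective dose.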

Mus musculus [4] = assay: Evaluated for toxicity by using rotarod test at in mice 30 min; - = No activity at 600 mg/kg.; format: organism-based; parameters: dose 600 mg/kg; conditions: in vivo, 0.5 h
Summary of the method: (§3)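 Neurotoxicity in male Carworth Farms number-one mice dosed ip in 30% PEG 400 at 30, 100, 300 and sometimes 600 mg/kg, tested 30 min or 4 h later. Mice placed on a 1-in. knurled rod rotating at 6 rpm; toxicity means failure to stay on the rod for 1 min. Scored by the lowest toxic dose; footnotes record loss of righting reflex or lethality.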

Mus musculus [5] = assay: Anticonvulsant activity against scMet (subcutaneous metrazole) induced seizure in mice at 4 hr; - = No activity at 600 mg/kg.; format: functional, organism-based; parameters: dose 600 mg/kg; summary of the method: as §2
Mus musculus [6] = assay: Evaluated for toxicity by using rotarod test in mice at 4 hr; - = No activity at 600 mg/kg.; format: organism-based; parameters: dose 600 mg/kg; conditions: in vivo; summary of the method: as §3
Mus musculus [7] = assay: Anticonvulsant activity against scMet (subcutaneous metrazole) induced seizure in mice at 30 min; - = no activity observed at 600 mg/Kg; format: functional, organism-based
Mus musculus [8] = assay: Evaluated for toxicity by using rotarod test in mice at 4 hr; - = no activity observed at 600 mg/Kg; format: organism-based; conditions: in vivo; summary of the method: as §3
Mus musculus [9] = assay: Anticonvulsant activity against scMet (subcutaneous metrazole) induced seizure in mice at 4 hr; - = no activity observed at 600 mg/Kg; format: functional, organism-based
Mus musculus [10] = assay: Anticonvulsant activity against MES (maximal electroshock) induced seizure in mice at 4 hr; - = no activity observed at 600 mg/Kg; format: functional, organism-based
Summary of the method: (§4)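 Male Carworth Farms number-one mice received the compound ip in 30% polyethylene glycol 400. Doses were 30, 100 and 300 mg/kg, with 600 mg/kg in some cases. Maximal electroshock seizure protection was scored at 30 min and 4 h after dosing. Activity is coded by the lowest effective dose.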

Mus musculus [11] = assay: Evaluated for toxicity by using rotarod test at in mice 30 min; - = no activity observed at 600 mg/Kg; format: organism-based; conditions: in vivo, 0.5 h; summary of the method: as §3
Mus musculus [12] = assay: Anticonvulsant activity against MES (maximal electroshock) induced seizure in mice at 30 min; - = no activity observed at 600 mg/Kg; format: functional, organism-based; summary of the method: as §4
Mus musculus [13] = assay: Anticonvulsant activity against MES (maximal electroshock) induced seizure in mice at 4 hr; ++ = Activity at 300 mg/kg.; format: functional, organism-based; parameters: dose 300 mg/kg; summary of the method: as §4
Mus musculus [14] = assay: Evaluated for toxicity by using rotarod test at in mice 30 min; ++ indicates activity at 300 mg/kg,*-Loss of righting reflex at less than 300 mg/kg; format: organism-based; conditions: in vivo, 0.5 h; summary of the method: as §3
Mus musculus [15] = assay: Anticonvulsant activity against MES (maximal electroshock) induced seizure in mice at 30 min; +++ = Activity at 100 mg/kg.; format: functional, organism-based; parameters: dose 100 mg/kg; summary of the method: as §4
Mus musculus [16] = assay: Anticonvulsant activity against scMet (subcutaneous metrazole) induced seizure in mice at 30 min; ++ indicates activity at 600 mg/kg.; format: functional, organism-based; parameters: dose 600 mg/kg
Mus musculus [17] = assay: Evaluated for toxicity by using rotarod test in mice at 4 hr; + indicates activity at 600 mg/kg.; format: organism-based; parameters: dose 600 mg/kg; conditions: in vivo; summary of the method: as §3
Mus musculus [18] = assay: Anticonvulsant activity against scMet (subcutaneous metrazole) induced seizure in mice at 4 hr; ++ indicates activity at 600 mg/kg.; format: functional, organism-based; parameters: dose 600 mg/kg
Mus musculus [19] = species: Mus musculus; assay: Evaluation of inhibitory activity against scMet induced convulsions in mice; format: functional
[20] = Protective index (PI) which is defined as the ratio of TD50 to the ED50 (ScMet).; format: functional
Summary of the method: (§5)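 Both values come from ip dosing in 30% PEG 400 to male Carworth Farms number-one mice and were derived by the graphical method.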

Mus musculus [21] = assay: Evaluation of neurologic deficit by rotarod procedure in mice*-No activity at 300 mg/kg; format: functional
Summary of the method: (§6)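 Male Carworth Farms number-one mice were dosed ip (30% PEG 400 vehicle) and placed on a 1-in. knurled plastic rod rotating at 6 rpm. Neurotoxicity meant failure to stay on the rod for 1 min. TD50 was determined graphically.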

Mus musculus [22] = assay: Evaluated for toxicity by using rotarod test in mice at 4 hr; ++ = Activity at 300 mg/kg.; format: organism-based; parameters: dose 300 mg/kg; conditions: in vivo; summary of the method: as §3
[23] = Protective index (PI) which is defined as the ratio of TD50 to the ED50 (MES).; format: functional; summary of the method: as §5
Mus musculus [24] = assay: Anticonvulsant activity against MES (maximal electroshock) induced seizure in mice at 4 hr; d = No Activity at 300 mg/kg.; format: functional, organism-based; parameters: dose 300 mg/kg; summary of the method: as §4
Mus musculus [25] = assay: Anticonvulsant activity against scMet (subcutaneous metrazole) induced seizure in mice at 30 min; d = No activity at 300 mg/kg.; format: functional, organism-based; parameters: dose 300 mg/kg
Mus musculus [26] = assay: Anticonvulsant activity against scMet (subcutaneous metrazole) induced seizure in mice at 4 hr; d = No activity at 300 mg/kg.; format: functional, organism-based; parameters: dose 300 mg/kg
Mus musculus [27] = assay: Evaluated for toxicity by using rotarod test at in mice 30 min; +++ = Activity at 100 mg/kg, *-Loss of righting reflex at less than 300 mg/kg,LD50 less than 600 mg/kg; format: organism-based; conditions: in vivo, 0.5 h; summary of the method: as §3
Mus musculus [28] = assay: Evaluated for toxicity by using rotarod test at in mice 30 min; +++ = Activity at 100 mg/kg,*-Loss of righting reflex at less than 300 mg/kg; format: organism-based; conditions: in vivo, 0.5 h; summary of the method: as §3
Mus musculus [29] = species: Mus musculus; assay: Evaluation of neurologic deficit by rotarod procedure in mice; format: functional; summary of the method: as §6
Mus musculus [30] = assay: Anticonvulsant activity against scMet (subcutaneous metrazole) induced seizure in mice at 4 hr; ++ = Activity at 300 mg/kg.; format: functional, organism-based; parameters: dose 300 mg/kg
Mus musculus [31] = assay: Anticonvulsant activity against scMet (subcutaneous metrazole) induced seizure in mice at 30 min; ++ = Activity at 300 mg/kg.; format: functional, organism-based; parameters: dose 300 mg/kg
Mus musculus [32] = species: Mus musculus; assay: Evaluation of inhibitory activity against scMet induced convulsions in mice; NA = No activity.; format: functional, organism-based
Mus musculus [33] = assay: Anticonvulsant activity against MES (maximal electroshock) induced seizure in mice at 4 hr; +++ = Activity at 100 mg/kg.; format: functional, organism-based; parameters: dose 100 mg/kg; summary of the method: as §4
Mus musculus [34] = assay: Evaluated for toxicity by using rotarod test at in mice 30 min; +++ = Activity at 100 mg/kg, *-Loss of righting reflex at less than 300 mg/kg; format: organism-based; conditions: in vivo, 0.5 h; summary of the method: as §3
Mus musculus [35] = assay: Evaluated for toxicity by using rotarod test in mice at 4 hr; ++ indicates activity at 300 mg/kg.; format: organism-based; parameters: dose 300 mg/kg; conditions: in vivo; summary of the method: as §3
Mus musculus [36] = assay: Evaluated for toxicity by using rotarod test at in mice 30 min; +++ indicates activity at 100 mg/kg *-Loss of righting reflex at less than 600 mg/kg; format: organism-based; conditions: in vivo, 0.5 h; summary of the method: as §3
Mus musculus [37] = assay: Anticonvulsant activity against scMet (subcutaneous metrazole) induced seizure in mice at 4 hr; ++ indicates activity at 300 mg/kg.; format: functional, organism-based; parameters: dose 300 mg/kg
Mus musculus [38] = species: Mus musculus; assay: Evaluation of inhibitory activity aagainst MES induced convulsions in mice.; format: functional
Summary of the method: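 Quantitative MES test in male Carworth Farms number-one mice. Compound in 30% polyethylene glycol 400, given ip at graded doses. Median effective dose (ED50) read by the graphical method.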

Mus musculus [39] = assay: Anticonvulsant activity against MES (maximal electroshock) induced seizure in mice at 4 hr; +++ indicates activity at 100 mg/kg.; format: functional, organism-based; parameters: dose 100 mg/kg; summary of the method: as §4

CNC(=O)c1ccc(N)cc1
Activity (Mus musculus [1]): Not toxic | Activity (Mus musculus [2]): Activity at 600 mg/kg | Activity (Mus musculus [3]): Not toxic | Toxicity (Mus musculus [4]): Not toxic | Activity (Mus musculus [5]): Not toxic | Toxicity (Mus musculus [6]): Not toxic

Nc1ccc(C(=O)NC(c2ccccc2)c2ccccc2)cc1
Activity (Mus musculus [7]): Not toxic | Toxicity (Mus musculus [8]): Not toxic | Activity (Mus musculus [9]): Not toxic | Activity (Mus musculus [10]): Not toxic | Toxicity (Mus musculus [11]): Not toxic | Activity (Mus musculus [12]): Not toxic

CCCNC(=O)c1ccc(N)cc1
Activity (Mus musculus [13]): Activity at 100 mg/kg | Toxicity (Mus musculus [14]): activity at 300 mg/kg,*-Loss of righting reflex at less than 300 mg/kg | Activity (Mus musculus [15]): Activity at 100 mg/kg | Activity (Mus musculus [16]): Activity at 100 mg/kg | Toxicity (Mus musculus [17]): activity at 300 mg/kg,*-Loss of righting reflex at less than 300 mg/kg | Activity (Mus musculus [18]): Activity at 100 mg/kg

CCCCNC(=O)c1ccc(N)cc1
ED50 (Mus musculus [19]): 83 mg/kg | PI [20]: 1.3 | TD50 (Mus musculus [21]): 105 mg/kg | Toxicity (Mus musculus [22]): Activity at 100 mg/kg, *-Loss of righting reflex at < 300mg/kg,LD50 < 600 mg/kg | Activity (Mus musculus [15]): Activity at 100 mg/kg | PI [23]: 2.2 | Activity (Mus musculus [24]): No activity | Activity (Mus musculus [25]): No activity | Activity (Mus musculus [26]): No activity | Toxicity (Mus musculus [27]): Activity at 100 mg/kg, *-Loss of righting reflex at < 300mg/kg,LD50 < 600 mg/kg

CCCN(CCC)C(=O)c1ccc(N)cc1
Toxicity (Mus musculus [28]): Activity at 100 mg/kg,*-Loss of righting reflex at < 300 mg/kg | TD50 (Mus musculus [29]): 116 mg/kg | Activity (Mus musculus [13]): Activity at 100 mg/kg | Toxicity (Mus musculus [22]): Activity at 100 mg/kg,*-Loss of righting reflex at < 300 mg/kg | Activity (Mus musculus [15]): Activity at 100 mg/kg | PI [23]: 1.9 | Activity (Mus musculus [30]): Activity at 100 mg/kg | Activity (Mus musculus [31]): Activity at 100 mg/kg | ED50 (Mus musculus [32]): inactive

Nc1ccc(C(=O)NCc2ccccc2)cc1
TD50 (Mus musculus [29]): 83.4 mg/kg | Activity (Mus musculus [33]): Activity at 100 mg/kg | Activity (Mus musculus [3]): Not toxic | Toxicity (Mus musculus [22]): Activity at 100 mg/kg, *-Loss of righting reflex at < 300 mg/kg | PI [23]: 3.6 | Activity (Mus musculus [30]): Activity at 100 mg/kg | Toxicity (Mus musculus [34]): Activity at 100 mg/kg, *-Loss of righting reflex at < 300 mg/kg | ED50 (Mus musculus [32]): inactive

CN(Cc1ccccc1)C(=O)c1ccc(N)cc1
ED50 (Mus musculus [19]): 81.7 mg/kg | TD50 (Mus musculus [29]): 98.1 mg/kg | PI [20]: 1.2 | Toxicity (Mus musculus [35]): activity at 100 mg/kg *-Loss of righting reflex at less than 600 mg/kg | Activity (Mus musculus [15]): Activity at 100 mg/kg | PI [23]: 1.9 | Toxicity (Mus musculus [36]): activity at 100 mg/kg *-Loss of righting reflex at less than 600 mg/kg | Activity (Mus musculus [37]): Activity at 100 mg/kg | ED50 (Mus musculus [38]): 52.6 mg/kg | Activity (Mus musculus [39]): Activity at 100 mg/kg
